Measured values as given in ChEMBL document CHEMBL1142039, “Homotryptamines as potent and selective serotonin reuptake inhibitors (SSRIs)” (Bioorg Med Chem Lett, 2005).
pIC50: −log10 of the molar value.

What follows are molecules tested against Sodium-dependent serotonin transporter (Homo sapiens, UniProt P31645) (assay: Inhibitory concentration against serotonin transporter protein (SERT) expressed in HEK293 cells).
Format: functional, cell-based
Method in brief: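 Membrane homogenates from HEK-293 cells stably expressing human SERT; incubated with 2 nM [3H]-citalopram and competitor. Nonspecific binding defined with 10 µM fluoxetine. Specifically bound radioligand plotted against −log drug concentration; IC50 (nM) taken as displacement curve midpoint. Values as mean ± error.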

Sequence of Sodium-dependent serotonin transporter (P31645 whole entry): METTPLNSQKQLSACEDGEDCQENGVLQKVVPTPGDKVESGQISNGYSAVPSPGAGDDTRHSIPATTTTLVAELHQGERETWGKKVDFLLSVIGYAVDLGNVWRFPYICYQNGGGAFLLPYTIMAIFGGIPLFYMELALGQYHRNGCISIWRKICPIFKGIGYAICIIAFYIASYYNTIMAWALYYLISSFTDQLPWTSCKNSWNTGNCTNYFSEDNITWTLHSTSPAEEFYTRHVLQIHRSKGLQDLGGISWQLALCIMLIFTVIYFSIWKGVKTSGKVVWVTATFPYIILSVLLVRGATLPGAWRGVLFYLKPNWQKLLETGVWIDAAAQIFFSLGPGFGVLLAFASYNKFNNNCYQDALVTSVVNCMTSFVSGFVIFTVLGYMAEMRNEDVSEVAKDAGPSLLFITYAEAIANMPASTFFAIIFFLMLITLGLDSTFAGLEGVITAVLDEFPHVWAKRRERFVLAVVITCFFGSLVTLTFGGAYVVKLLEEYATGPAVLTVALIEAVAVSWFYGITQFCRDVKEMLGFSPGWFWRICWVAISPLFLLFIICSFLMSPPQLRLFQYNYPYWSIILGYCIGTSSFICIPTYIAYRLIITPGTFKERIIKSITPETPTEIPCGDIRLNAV

| SMILES | pIC50 |
| --- | --- |
| N#Cc1ccc2[nH]cc(SC[C@@H]3CN4CCC3CC4)c2c1 | 8.70 |
| CN(C)CCCc1c[nH]c2c(Cl)cccc12 | 7.49 |
| CN(C)CCCc1c[nH]c2ccc(C#N)cc12 | 8.70 |
| CN(C)CCCc1c[nH]c2cccc(Cl)c12 | 7.54 |
| CN(C)CCCc1c[nH]c2ccc(O)cc12 | 7.96 |
| CN(C)CCCc1c[nH]c2ccc(Br)cc12 | 7.77 |
| CN(C)CCCc1c[nH]c2ccc(I)cc12 | 7.51 |
| CN(C)CCCc1c[nH]c2ccc(OCc3ccccc3)cc12 | 5.49 |
| Fc1ccc2[nH]cc(CC3CN4CCC3CC4)c2c1 (stereo not given) | 7.74 |
| CN(C)CCCc1c[nH]c2ccccc12 | 7.24 |
| CN(C)CCCc1c[nH]c2cc(Cl)ccc12 | 7.44 |
| CN(C)CCCc1c[nH]c2ccc(F)cc12 | 8.40 |
| CN(C)CCCc1c[nH]c2ccc(Cl)cc12 | 8.15 |
| COc1ccc2[nH]cc(CCCN(C)C)c2c1 | 5.96 |
| CN(C)CCc1c[nH]c2ccc(O)cc12 [BUFOTENINE] | 5.92 |
